Assay results as given in ChEMBL document CHEMBL1926513, “Synthesis of novel cinnamanilides as potential immunosuppressive agents” (Eur J Med Chem, 2012).
Activity calls are given as the source filed them. The calls are words filed in the database; no cut-off is given here.

Tests used:
[1] = Immunosuppressive activity in BALB/c mouse splenocytes assessed as inhibition of CD3/CD28-induced cell proliferation at 5 ug/mL after 48 hrs by MTT assay; type: functional; details: Splenocyte
Summary of the method: (§1)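 Splenocytes from 6 to 8 week-old BALB/c mice (erythrocytes lysed with ammonium chloride, washed in PBS/2% FBS) plated at 5 × 10⁵ cells/well in RPMI 1640 with 10% FBS and antibiotics; CD3/CD28 co-stimulation with compound ([…] as printed for single-concentration screen, or a concentration series for IC50) for 48 h; survival by MTT.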

[2] = Immunosuppressive activity in BALB/c mouse splenocytes assessed as inhibition of CD3/CD28-induced cell proliferation after 48 hrs by MTT assay; type: functional, cell-based; details: Splenocyte; summary of the method: as §1
[3] = Cytotoxicity against BALB/c mouse splenocytes at 1 to 10 ug/mL after 48 hrs by MTT assay; type: cell-based; details: splenocyte
Summary of the method: (§2)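 Spleen cells from 6 to 8 week-old BALB/c mice, single-cell suspension, erythrocytes depleted with ammonium chloride, washed in PBS/2% FBS; 5 × 10⁵ cells/well in RPMI 1640 with 10% FBS, penicillin, streptomycin; unstimulated or CD3/CD28-co-stimulated cells exposed to varied compound concentrations for 48 h; viability by MTT. Compounds from DMSO stocks diluted in RPMI-1640/10% FBS.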

[4] = tested on: Splenocyte; test: Cytotoxicity against CD3/CD28-induced BALB/c mouse splenocytes at 1 to 10 ug/mL after 48 hrs by MTT assay; type: functional, cell-based; summary of the method: as §2

Compound | inhibition at 5 µg/mL [1] [%] | IC50 [2] [µM] | Activity [3] | Activity [4]
CO/C(=C\c1ccc(OC)cc1)C(=O)Nc1ccc(F)cc1 | < 50 | – | – | –
CO/C(=C\c1ccccc1)C(=O)Nc1ccc(F)cc1 | > 50 | 4.94 | – | –
CO/C(=C\c1ccc(OC)cc1)C(=O)Nc1ccc(Cl)cc1 | > 50 | 14.7 | – | –
CO/C(=C\c1ccccc1)C(=O)Nc1ccc(Cl)cc1 | > 50 | 17 | – | –
CO/C(=C\c1ccc(F)cc1)C(=O)Nc1ccc(C(C)C)cc1 | > 50 | 4.66 | Non-toxic | Active
CO/C(=C\c1ccccc1)C(=O)Nc1ccc(C(C)C)cc1 | > 50 | 3.46 | Non-toxic | Active
CO/C(=C\c1ccccc1)C(=O)Nc1ccc(Br)cc1 | < 50 | – | – | –
CO/C(=C\c1ccc(Cl)cc1)C(=O)Nc1ccc(C)cc1 | > 50 | 12.7 | – | –
CO/C(=C\c1ccccc1)C(=O)Nc1ccc(OC)cc1 | < 50 | – | – | –
CO/C(=C\c1ccc(Cl)cc1)C(=O)Nc1ccc(C(C)C)cc1 | < 50 | – | – | –
CO/C(=C\c1ccc(Cl)cc1)C(=O)Nc1ccc(F)cc1 | > 50 | 14 | – | –
CO/C(=C\c1ccc(Cl)cc1)C(=O)Nc1ccc(OC)cc1 | < 50 | – | – | –
CO/C(=C\c1ccc(OC)cc1)C(=O)Nc1ccc(Br)cc1 | > 50 | 1.77 | Non-toxic | Active
CO/C(=C\c1ccc(F)cc1)C(=O)Nc1ccc(Br)cc1 | < 50 | – | – | –
CO/C(=C\c1ccc(F)cc1)C(=O)Nc1ccc(OC)cc1 | > 50 | 13.5 | – | –
CO/C(=C\c1ccc(Br)cc1)C(=O)Nc1ccc(OC)cc1 | < 50 | – | – | –
CO/C(=C\c1ccc(OC)cc1)C(=O)Nc1ccc(OC)cc1 | < 50 | – | – | –
CO/C(=C\c1ccc(Cl)cc1)C(=O)Nc1ccc(Cl)cc1 | < 50 | – | – | –

Compound | inhibition at 5 µg/mL [1] [%] | IC50 [2] [µM] | Activity [3] | Activity [4]
CO/C(=C\c1ccc(OC)cc1)C(=O)Nc1ccc(C)cc1 | > 50 | 0.94 | Non-toxic | Active
CO/C(=C\c1ccc(Br)cc1)C(=O)Nc1ccc(Br)cc1 | < 50 | – | – | –
CO/C(=C\c1ccccc1)C(=O)Nc1ccccc1 | > 50 | 15.2 | – | –
CO/C(=C\c1ccc(Br)cc1)C(=O)Nc1ccc(F)cc1 | < 50 | – | – | –
CO/C(=C\c1ccc(F)cc1)C(=O)Nc1ccccc1 | < 50 | – | – | –
CO/C(=C\c1ccccc1)C(=O)Nc1ccc(C)cc1 | > 50 | 16.6 | – | –
CO/C(=C\c1ccc(OC)cc1)C(=O)Nc1ccc(C(C)C)cc1 | < 50 | – | – | –
CO/C(=C\c1ccc(Br)cc1)C(=O)Nc1ccc(Cl)cc1 | < 50 | – | – | –
CO/C(=C\c1ccc(Br)cc1)C(=O)Nc1ccc(C(C)C)cc1 | < 50 | – | – | –
CO/C(=C\c1ccc(F)cc1)C(=O)Nc1ccc(C)cc1 | < 50 | – | – | –
CO/C(=C\c1ccc(OC)cc1)C(=O)Nc1ccccc1 | < 50 | – | – | –
CO/C(=C\c1ccc(F)cc1)C(=O)Nc1ccc(Cl)cc1 | > 50 | 9.48 | – | –
CO/C(=C\c1ccc(Cl)cc1)C(=O)Nc1ccccc1 | < 50 | – | – | –
CO/C(=C\c1ccc(Br)cc1)C(=O)Nc1ccccc1 | < 50 | – | – | –
CO/C(=C\c1ccc(Cl)cc1)C(=O)Nc1ccc(Br)cc1 | > 50 | 11 | – | –
CO/C(=C\c1ccc(F)cc1)C(=O)Nc1ccc(F)cc1 | < 50 | – | – | –
CO/C(=C\c1ccc(Br)cc1)C(=O)Nc1ccc(C)cc1 | > 50 | 12.9 | – | –
